Experiments:
[1] = molecular target: Prostaglandin G/H synthase 1 (Homo sapiens, UniProt P23219)
Rattus norvegicus [2] = test: In vivo inhibition of adjuvant arthritis in rats; type: functional
Rattus norvegicus [3] = test: Inhibition of carrageenan paw edema in rats; type: functional
How it was run: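 Fasted male Wistar rats (150-175 g, 6/group) dosed orally in 0.5% methyl cellulose/0.1% Tween (10 mL/kg). One hour later, 0.1 mL 1% carrageenan in saline was given subcutaneously into the left hind paw.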

Rattus norvegicus [4] = test: In vivo inhibition of carrageenan-induced hyperalgesia in rats; type: functional
How it was run: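 Fasted male Wistar rats (200-230 g) given oral drug, then 0.1 mL 1% carrageenan into the left hind paw 1 h later. At 5 h, walking difficulty was scored 0-2 by a blinded observer. Percentage inhibition was taken against vehicle, and ED50 was found by linear regression over four doses (6-8 rats/group).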

Rattus norvegicus [5] = species: Rattus norvegicus; test: Hemoglobin levels in the different assays ranged from 11.5-14.7 g/dl.; type: functional
Rattus norvegicus [6] = test: In vivo inhibition of carrageenan-induced air pouch in rats; type: functional
How it was run: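 Air pouch made in fasted male Wistar rats (150-175 g, 6/group) by injecting 20 mL air subcutaneously on the back on day 0. Oral gavage on day 3, then 5 mL 0.4% carrageenan into the pouch 1 h later.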

Rattus norvegicus [7] = test: In vivo inhibition of pyresis in rats; type: functional
How it was run: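 Male Wistar rats (180-200 g, 6/group) were injected subcutaneously with 15% yeast extract in saline ([…]) and fasted overnight. Next morning rectal temperature was taken, and oral dosing followed 1 h later. Temperature was recorded hourly for 5 h.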

Rattus norvegicus [8] = test: Effect on perforated ulcers(PU) at the dose of 100 mg/kg.; type: functional
How it was run: (§1)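 Male Wistar rats (150-175 g), fed freely, 10/group, dosed orally once daily for 4 consecutive days in 0.5% methyl cellulose/0.1% Tween. Anaesthetised 24 h after last dose; cardiac blood taken for hemoglobin. Whole intestine opened and scored macroscopically for perforated and nonperforated ulcers (index 0-3); value is ulcer score per incidence (% animals with ulcers).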

Rattus norvegicus [9] = test: Effect on non perforated ulcers(NPU) at the dose of 100 mg/kg.; type: functional
How it was run: as §1

Rattus norvegicus [10] = test: Effect on perforated ulcers(PU) at the dose of 10 mg/kg.; type: functional
How it was run: as §1

Rattus norvegicus [11] = test: Effect on non perforated ulcers(NPU) at the dose of 10 mg/kg.; type: functional
How it was run: as §1

Sequence of Prostaglandin G/H synthase 1 (P23219 whole entry): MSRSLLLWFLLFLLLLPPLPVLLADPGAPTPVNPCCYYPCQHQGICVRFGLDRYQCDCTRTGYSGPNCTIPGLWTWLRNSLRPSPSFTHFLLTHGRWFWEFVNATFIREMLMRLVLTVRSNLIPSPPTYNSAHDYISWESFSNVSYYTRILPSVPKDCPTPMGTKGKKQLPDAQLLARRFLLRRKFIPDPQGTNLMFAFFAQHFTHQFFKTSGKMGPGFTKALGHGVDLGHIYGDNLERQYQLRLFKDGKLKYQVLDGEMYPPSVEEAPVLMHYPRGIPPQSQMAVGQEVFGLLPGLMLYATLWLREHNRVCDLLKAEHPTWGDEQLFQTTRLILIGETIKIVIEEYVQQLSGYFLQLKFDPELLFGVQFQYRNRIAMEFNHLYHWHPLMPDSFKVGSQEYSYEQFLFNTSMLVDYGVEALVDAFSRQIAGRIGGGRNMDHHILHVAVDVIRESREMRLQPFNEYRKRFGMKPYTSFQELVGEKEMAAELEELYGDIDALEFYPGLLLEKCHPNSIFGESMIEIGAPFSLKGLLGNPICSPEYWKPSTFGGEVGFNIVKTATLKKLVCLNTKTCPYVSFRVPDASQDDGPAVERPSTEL

Row | IC50 [1] | SMILES | ED50 (Rattus norvegicus [2]) | ED35 (Rattus norvegicus [3]) | ED50 (Rattus norvegicus [4]) | Hgb levels (Rattus norvegicus [5]) | ED35 (Rattus norvegicus [6]) | ED50 (Rattus norvegicus [7]) | Ulcer score (Rattus norvegicus [8]) | Ulcer score (Rattus norvegicus [9]) | Ulcer score (Rattus norvegicus [10]) | Ulcer score (Rattus norvegicus [11])
1 | 5.1 µM | CS(=O)(=O)c1ccc(-c2coc(=O)n2-c2ccc(F)cc2)cc1 | 2.8 mg/kg | 0.6 mg/kg | 2.5 mg/kg |  |  |  |  |  |  | 
2 | 16.9 µM | Cc1cccc(-n2c(-c3ccc(S(N)(=O)=O)cc3)c(C)oc2=O)c1 |  |  |  |  |  |  |  |  |  | 
3 | 5.1 µM | COc1ccc(-n2c(-c3ccc(S(N)(=O)=O)cc3)coc2=O)cc1F |  | 3 mg/kg |  |  |  |  |  |  |  | 
4 | 1.5 µM | NS(=O)(=O)c1ccc(-c2coc(=O)n2-c2ccc(Cl)c(Cl)c2)cc1 |  |  |  |  |  |  |  |  |  | 
5 | 37.1 µM | NS(=O)(=O)c1ccc(-c2coc(=O)n2-c2cccc3ccccc23)cc1 |  |  |  |  |  |  |  |  |  | 
6 | 11.6 µM | Cc1ccc(-n2c(-c3ccc(S(C)(=O)=O)cc3)coc2=O)cc1 |  |  |  |  |  |  |  |  |  | 
7 | 42.4 µM | CCc1ccc(-n2c(-c3ccc(S(C)(=O)=O)cc3)coc2=O)cc1 |  |  |  |  |  |  |  |  |  | 
8 | 10.8 µM | NS(=O)(=O)c1ccc(-c2coc(=O)n2-c2cccc(Cl)c2)cc1 |  | 1.3 mg/kg |  |  |  |  |  |  |  | 
9 | > 100 µM | CS(=O)(=O)c1ccc(-c2coc(=O)n2-c2ccc(C(F)(F)F)cc2)cc1 |  |  |  |  |  |  |  |  |  | 
10 | > 100 µM | NS(=O)(=O)c1ccc(-c2coc(=O)n2-c2ccc(C(=O)O)cc2)cc1 |  |  |  |  |  |  |  |  |  | 
11 | 6.94 µM | CS(=O)(=O)c1ccc(-c2coc(=O)n2-c2ccc(F)cc2F)cc1 | 2.5 mg/kg | 1.4 mg/kg | 21 mg/kg |  |  |  |  |  |  | 
12 | > 100 µM | NS(=O)(=O)c1ccc(-c2coc(=O)n2C2CCCCC2)cc1 |  |  |  |  |  |  |  |  |  | 
13 | 29 µM | Cc1ccccc1-n1c(-c2ccc(S(N)(=O)=O)cc2)coc1=O |  |  |  |  |  |  |  |  |  | 
14 | 15.3 µM | NS(=O)(=O)c1ccc(-c2coc(=O)n2-c2ccc(F)cc2F)cc1 |  |  |  |  |  |  |  |  |  | 
15 | 13.6 µM | CS(=O)(=O)c1ccc(-c2coc(=O)n2-c2ccc(Cl)cc2)cc1 |  | 10 mg/kg |  |  |  |  |  |  |  | 
16 | 13.4 µM | CS(=O)(=O)c1ccc(-c2coc(=O)n2-c2ccccc2F)cc1 | > 3 mg/kg | 2.4 mg/kg | 32 mg/kg |  |  |  |  |  |  | 
17 | 0.9 µM | COc1ccc(-n2c(-c3ccc(S(N)(=O)=O)cc3)coc2=O)cc1 |  |  |  |  |  |  |  |  |  | 
18 | 35.4 µM | NS(=O)(=O)c1ccc(-c2coc(=O)n2-c2ccccc2Cl)cc1 |  |  |  |  |  |  |  |  |  | 
19 | 33.6 µM | CS(=O)(=O)c1ccc(-c2coc(=O)n2-c2ccccc2)cc1 |  |  |  |  |  |  |  |  |  | 
20 | 45.8 µM | Cc1oc(=O)n(-c2ccc(F)cc2)c1-c1ccc(S(N)(=O)=O)cc1 | 3 mg/kg | 1.1 mg/kg | 14 mg/kg |  |  |  |  |  |  | 
21 | 10.4 µM | CCc1ccc(-n2c(-c3ccc(S(N)(=O)=O)cc3)coc2=O)cc1 |  |  |  |  |  |  |  |  |  | 
22 | > 100 µM | NS(=O)(=O)c1ccc(-c2coc(=O)n2-c2cccc(C(=O)O)c2)cc1 |  |  |  |  |  |  |  |  |  | 
23 | 43.5 µM | Cc1ccc(-n2c(-c3ccc(S(N)(=O)=O)cc3)c(C)oc2=O)cc1 |  | 2.6 mg/kg |  |  |  |  |  |  |  | 
24 | 5.8 µM | COc1ccc(-n2c(-c3ccc(S(N)(=O)=O)cc3)coc2=O)cc1Cl |  | 2.4 mg/kg |  |  |  |  |  |  |  | 
25 | 49.3 µM | Cc1oc(=O)n(-c2ccccc2)c1-c1ccc(S(N)(=O)=O)cc1 | > 3 mg/kg | 1.7 mg/kg | 7.7 mg/kg |  |  |  |  |  |  | 
26 |  | Cc1ccc(-c2cc(C(F)(F)F)nn2-c2ccc(S(N)(=O)=O)cc2)cc1 [CELECOXIB] | 0.5 mg/kg | 1.1 mg/kg | 6.2 mg/kg | 13.2 g/dL | 3 mg/kg | 0.6 mg/kg | 0 | 0 |  | 
27 |  | COc1ccc2c(c1)c(CC(=O)O)c(C)n2C(=O)c1ccc(Cl)cc1 [INDOMETHACIN] | 0.22 mg/kg | 1 mg/kg | 1.2 mg/kg | 5.7 g/dL | 2 mg/kg | 1.5 mg/kg |  |  | 280 | 300
28 |  | COc1ccc2cc([C@H](C)C(=O)O)ccc2c1 [NAPROXEN] | 6.1 mg/kg | 0.45 mg/kg | 5.2 mg/kg | 7.5 g/dL | 1.4 mg/kg | 0.8 mg/kg |  |  |  | 

Row | SMILES | IC50 [1] | ED50 (Rattus norvegicus [2]) | ED35 (Rattus norvegicus [3]) | ED50 (Rattus norvegicus [4]) | Hgb levels (Rattus norvegicus [5]) | ED35 (Rattus norvegicus [6]) | ED50 (Rattus norvegicus [7]) | Ulcer score (Rattus norvegicus [8]) | Ulcer score (Rattus norvegicus [9]) | Ulcer score (Rattus norvegicus [10]) | Ulcer score (Rattus norvegicus [11])
29 | Cc1cccc(-n2c(-c3ccc(S(N)(=O)=O)cc3)coc2=O)c1 | 6.6 µM | 0.6 mg/kg | 0.9 mg/kg | 7.2 mg/kg | 12.8 g/dL | 0.47 mg/kg | 1.8 mg/kg | 0 | 0 |  | 
30 | NS(=O)(=O)c1ccc(-c2coc(=O)n2-c2ccc(C(F)(F)F)cc2)cc1 | > 100 µM | 1 mg/kg | 2.4 mg/kg | 8.1 mg/kg | 11.5 g/dL | 2.6 mg/kg | 11 mg/kg | 0 | 0 |  | 
31 | Cc1oc(=O)n(-c2ccc(Cl)c(Cl)c2)c1-c1ccc(S(N)(=O)=O)cc1 | 8.7 µM | 1.6 mg/kg | 4.4 mg/kg | 3 mg/kg | 14.6 g/dL | 0.85 mg/kg | 8.7 mg/kg | 0 | 0 |  | 
32 | NS(=O)(=O)c1ccc(-c2coc(=O)n2-c2ccccc2F)cc1 | 27.9 µM | 0.27 mg/kg | 1.7 mg/kg | 2.7 mg/kg | 11.6 g/dL | 1.6 mg/kg | 1.2 mg/kg | 0 | 0 |  | 
33 | Cc1ccc(-n2c(-c3ccc(S(N)(=O)=O)cc3)coc2=O)cc1 | 10.9 µM | 0.34 mg/kg | 0.7 mg/kg | 3.8 mg/kg | 12.9 g/dL | 1.7 mg/kg | 3.3 mg/kg | 0 | 0 |  | 
34 | NS(=O)(=O)c1ccc(-c2coc(=O)n2-c2ccc(Cl)cc2)cc1 | 7 µM | 0.2 mg/kg | 1.6 mg/kg | 0.5 mg/kg | 12.5 g/dL | 1.2 mg/kg | 2.3 mg/kg | 3 | 2.1 |  | 
35 | NS(=O)(=O)c1ccc(-c2coc(=O)n2-c2ccc(F)cc2)cc1 | 13.2 µM | 0.6 mg/kg | 2 mg/kg | 3.9 mg/kg | 12.6 g/dL | 0.4 mg/kg | 2.4 mg/kg | 0 | 0 |  | 
36 | NS(=O)(=O)c1ccc(-c2coc(=O)n2-c2ccccc2)cc1 | 24.4 µM | 0.15 mg/kg | 0.4 mg/kg | 1.1 mg/kg | 14.8 g/dL | 1.2 mg/kg | 0.5 mg/kg | 0 | 0 |  | 

Source: ChEMBL document CHEMBL1133663, “Synthesis and biological evaluation of 3,4-diaryloxazolones: A new class of orally active cyclooxygenase-2 inhibitors” (J Med Chem, 2000)
